High-throughput results from PubChem.
In the library only some 2.3% were active in any assay of this set; here they are far more common.
TRPC4 act: opens the mouse TRPC4 cation channel; Q9QUQ5; HEK293 TRPC4beta/mu-opioid, Fluo4 calcium fluorescence; stronger effect = higher value; B-score at 10 µM; actives 0.49% (n = 310,000);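 active means B-score above 5 SD of library B-scores, and initial fluorescence ratio not above library mean plus 5 SD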;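 further: positive B-score marks a calcium rise read as TRPC4 activation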
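system = HEK293 cells stably co-expressing mouse TRPC4beta and mu-opioid receptor | schedule = Fluo4 dye loading 45 min at room temperature, 110 s recording | measure = B-scored integrated calcium fluorescence ratio | signal = Fluo4 calcium-sensitive dye fluorescence, kinetic, 1 Hz baseline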
TRPC4 block: inhibitors of mouse TRPC4 channel; Q9QUQ5; HEK293 TRPC4beta/mu-opioid, DAMGO-evoked Fluo4 calcium flux; stronger effect = lower value; B-score at 10 µM; actives 0.39% (n = 300,000); AID 2247;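 active means B-score over 3 SD under the library average, no early fluorescence shift, positive overall ratio signal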
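System: stable TRPC4beta/mu-opioid receptor HEK293 cells; Dosing: single-point compound dosing; Measured by: Fluo4 Ca2+ flux fluorescence; Read-out basis: per-well B score of integrated baseline-normalized Fluo4 ratio.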
TRPC6 act: activates the mouse TRPC6 cation channel. B-score at 10 µM. Q61143. AID 2550. HEK293-TRPC6 membrane potential dye fluorescence; stronger effect = higher value. actives 0.13% (n = 310,000);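 active means B-score of the integrated fluorescence ratio above library mean plus 3 SD, and starting fluorescence ratio within library mean plus 5 SD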;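 further: higher score means more depolarization so channel activation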
Target sequence (Q61143 whole entry, looked up): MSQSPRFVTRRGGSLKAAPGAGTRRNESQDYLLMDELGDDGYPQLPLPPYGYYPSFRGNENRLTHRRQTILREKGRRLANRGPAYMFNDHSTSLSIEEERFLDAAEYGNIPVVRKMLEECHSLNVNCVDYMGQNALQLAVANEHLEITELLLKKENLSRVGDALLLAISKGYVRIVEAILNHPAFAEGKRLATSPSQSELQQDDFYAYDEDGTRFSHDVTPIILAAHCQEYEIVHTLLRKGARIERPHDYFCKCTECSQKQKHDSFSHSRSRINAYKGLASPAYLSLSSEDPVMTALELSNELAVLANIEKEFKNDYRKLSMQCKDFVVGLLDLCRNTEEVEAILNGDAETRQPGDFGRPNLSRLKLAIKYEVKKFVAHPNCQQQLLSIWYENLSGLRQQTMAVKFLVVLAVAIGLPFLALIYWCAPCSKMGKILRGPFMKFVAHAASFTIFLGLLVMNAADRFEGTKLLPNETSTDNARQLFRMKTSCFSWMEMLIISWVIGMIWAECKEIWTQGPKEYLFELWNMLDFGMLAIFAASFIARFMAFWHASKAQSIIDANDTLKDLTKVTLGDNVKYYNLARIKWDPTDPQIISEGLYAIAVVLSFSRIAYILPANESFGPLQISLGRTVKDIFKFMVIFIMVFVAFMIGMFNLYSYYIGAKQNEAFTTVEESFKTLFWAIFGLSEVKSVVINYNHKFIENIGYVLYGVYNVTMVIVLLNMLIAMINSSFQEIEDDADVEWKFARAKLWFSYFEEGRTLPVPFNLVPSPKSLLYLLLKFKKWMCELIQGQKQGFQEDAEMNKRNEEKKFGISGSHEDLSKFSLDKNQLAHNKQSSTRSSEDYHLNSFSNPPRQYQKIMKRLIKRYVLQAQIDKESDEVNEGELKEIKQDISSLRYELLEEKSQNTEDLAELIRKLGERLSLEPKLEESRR
TRPC4 potent: TRPC4 (mouse) allosteric potentiation; HEK293 TRPC4beta/mu-opioid, DAMGO EC20, Fluo-4 Ca2+ flux; stronger effect = higher value; B-score at 10 µM; actives 0.42% (n = 310,000); Q9QUQ5; AID 2227;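 active means B-score of calcium response area above 5 SD of library B-scores, with initial fluorescence ratio within 5 SD of library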;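 further: B-score of integrated fluorescence ratio over time as area under calcium response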
TRPC6 inh: blocks the mouse TRPC6 cation channel; Q61143; HEK293-TRPC6, membrane potential dye, ACh-evoked depolarization; stronger effect = lower value; B-score at 10 µM; actives 1.1% (n = 310,000); AID 2553;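 active means B-score under library mean minus 3 SD, initial fluorescence not abnormally high, positive integrated signal ratio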;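 further: B-score derived from integrated fluorescence ratio over the kinetic read; more negative B-score means stronger inhibition of depolarization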
HEK293 TRPC6 ctr: checks TRPC6 modulator effects in parental HEK293 cells | membrane potential dye fluorescence | membrane potential signal change, % at 10 µM | AID 488924 | shares compounds with TRPC6 inh | actives 51% (n = 2,400);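 active means membrane potential signal moves up or down beyond 5 SD from buffer-only wells, on both duplicate plates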
HEK293 MPD ctr 2: parental HEK293 nonspecific activity of TRPC6 modulators, second screen; shares compounds with TRPC6 inh; membrane potential dye fluorescence; after compound, maximal acetylcholine stimulation; inhibition, % at 10 µM; actives 14% (n = 2,400);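 active means membrane potential signal drops by more than 5 SD from the mean control signal, in both duplicate plates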;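 further: plate controls were acetylcholine ECmax control wells for no effect and buffer only wells for full effect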
TRPC4 ctr mod: mouse TRPC4 off-target activity of TRPC6 modulators. HEK293 TRPC4/mu-opioid, membrane potential fluorescence. percent change from control (negative = decrease, positive = increase), % at 10 µM. actives 69% (n = 2,400). shares compounds with TRPC6 inh;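 active means membrane potential signal moved up or down beyond 5 SD of buffer control wells, in both duplicate plates, actives on both sides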;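 further: plate controls were assay buffer wells for no effect and DAMGO maximal-effect wells for full effect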
TRPC4/MOR inh 2: second check of whether TRPC6 modulators also affect mouse TRPC4 | inhibition, % at 10 µM | HEK293 TRPC4/mu-opioid, membrane potential dye fluorescence; stimulated with maximal-effect DAMGO | actives 55% (n = 2,400) | shares compounds with TRPC6 inh;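 active means drop in membrane potential signal beyond 5 SD of the control wells in both duplicate plates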;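 further: TRPC4 counter screen for TRPC6 hits run under conditions tuned for TRPC6 not TRPC4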
TRPC6 inh conf: mouse TRPC6 inhibitor confirmation; shares compounds with TRPC6 inh; HEK293-TRPC6, membrane potential dye, ACh-evoked depolarization; inhibition, % at 10 µM; actives 43% (n = 3,300);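 active means fluorescence ratio falls more than 5 SD below the full-stimulation control mean, in both duplicate runs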;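 further: integrated fluorescence ratio of peak minus minimum over baseline after agonist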
The depositor's hits bear a star.

Screening Cc1ccc(C(=O)NC(=S)Nc2ccc(CN3CCCCC3)cc2)c(C)c1 returned TRPC4 act inactive, TRPC4 block inactive, TRPC6 act inactive, TRPC4 potent inactive, TRPC6 inh -6.3*, HEK293 TRPC6 ctr inactive, HEK293 MPD ctr 2 inactive, TRPC4 ctr mod inactive, TRPC4/MOR inh 2 68%* and TRPC6 inh conf 40%*.
Screening CN(C)CCN(C(=O)c1ccc(S(=O)(=O)N(C)c2ccccc2)cc1)c1nc2cc3c(cc2s1)OCO3 returned TRPC4 act inactive, TRPC4 block inactive, TRPC6 act inactive, TRPC4 potent inactive and TRPC6 inh inactive.
Screening Cc1cc(SCc2cccc([N+](=O)[O-])c2)nc(=O)[nH]1 returned TRPC4 act inactive, TRPC4 block inactive, TRPC6 act inactive, TRPC4 potent inactive and TRPC6 inh inactive.
`CCOC(=O)CSc1nc2ccccc2c(=O)n1CC1CCCC1` gave TRPC4 act inactive, TRPC4 block -9*, TRPC6 act inactive, TRPC4 potent inactive and TRPC6 inh inactive.
Screening CCOC(=O)c1c(S(=O)(=O)N2CCCC(C(=O)Nc3ccc(C)cn3)C2)c(C)n(C)c1C (centres undefined) returned TRPC4 act inactive, TRPC4 block inactive, TRPC6 act inactive, TRPC4 potent inactive and TRPC6 inh inactive.
C=CCN1C2CCCC1CC(NC(=O)Nc1cccc(C(C)=O)c1)C2 (centres undefined) was read as TRPC4 act inactive, TRPC4 block inactive, TRPC6 act inactive, TRPC4 potent inactive, TRPC6 inh -5.4*, HEK293 TRPC6 ctr inactive, HEK293 MPD ctr 2 inactive, TRPC4 ctr mod inactive, TRPC4/MOR inh 2 inactive and TRPC6 inh conf 85%*.
CC(=O)/C=C(\C)Nc1ccccc1O was read as TRPC4 act inactive, TRPC4 block inactive, TRPC6 act inactive, TRPC4 potent inactive and TRPC6 inh inactive.
Screening COc1cc(-c2noc(C)c2-c2ccc3[nH]ccc3c2)cc(OC)c1OC returned TRPC4 act inactive, TRPC4 block inactive, TRPC6 act inactive, TRPC4 potent inactive and TRPC6 inh inactive.
Screening CCOC(=O)c1c(NC(=O)CSc2nc3ccccc3c(=O)n2-c2ccccc2)sc(C(C)=O)c1C returned TRPC4 act inactive, TRPC4 block inactive, TRPC6 act inactive, TRPC4 potent inactive and TRPC6 inh inactive.
For CCOC(=O)C(CCCCCOc1ccc([N+](=O)[O-])cc1)C(=O)OCC the results were TRPC4 act inactive, TRPC4 block inactive, TRPC6 act inactive, TRPC4 potent 23* and TRPC6 inh inactive.
`CCn1cc(CNCc2cn(-c3ccccc3C)nc2-c2ccc(OC)c(F)c2)cn1` gave TRPC4 act 129*, TRPC4 block inactive, TRPC6 act inactive, TRPC4 potent inactive and TRPC6 inh inactive.
CCN1/C(=C\c2ccc3cc(C)ccc3[n+]2CC)Sc2cc(C)c(C)cc21 was read as TRPC4 act 131*, TRPC4 block inactive, TRPC6 act inactive, TRPC4 potent 29* and TRPC6 inh inactive.
`COc1ccccc1N1CCN(CC(=O)Nc2ccc(CN3CCCCC3)cc2)CC1` gave TRPC4 act inactive, TRPC4 block inactive, TRPC6 act inactive, TRPC4 potent inactive and TRPC6 inh inactive.
For CCOC(=O)c1ccc(NC(=S)NCc2ccc(S(N)(=O)=O)cc2)cc1 the results were TRPC4 act inactive, TRPC4 block inactive, TRPC6 act inactive, TRPC4 potent inactive, TRPC6 inh -5.3*, HEK293 TRPC6 ctr inactive, HEK293 MPD ctr 2 inactive, TRPC4 ctr mod inactive, TRPC4/MOR inh 2 inactive and TRPC6 inh conf 48%*.
For Cc1ccsc1C(=O)OCC(=O)NCCNC(=O)COC(=O)c1sccc1C the results were TRPC4 act inactive, TRPC4 block -7*, TRPC6 act inactive, TRPC4 potent inactive and TRPC6 inh inactive.
`CCOC(=O)C1CCN(C(=O)c2cccc(S(=O)(=O)Nc3ccc(C)cc3C)c2)CC1` gave TRPC4 act inactive, TRPC4 block inactive, TRPC6 act inactive, TRPC4 potent inactive, TRPC6 inh -5.3*, HEK293 TRPC6 ctr inactive, HEK293 MPD ctr 2 inactive, TRPC4 ctr mod 12%*, TRPC4/MOR inh 2 inactive and TRPC6 inh conf 36%*.
Cc1c(S(=O)(=O)N2CCN(c3ccc(F)cc3)CC2)c(=O)n(C)c(=O)n1C was read as TRPC4 act inactive, TRPC4 block inactive, TRPC6 act inactive, TRPC4 potent inactive and TRPC6 inh inactive.
`CCOc1ccc(NC(=S)NCc2ccco2)cc1` gave TRPC4 act inactive, TRPC4 block inactive, TRPC6 act inactive, TRPC4 potent inactive and TRPC6 inh inactive.
Screening CCOC(=O)c1cc(=O)n(Cc2ccccc2C)c2ccccc12 returned TRPC4 act inactive, TRPC4 block inactive, TRPC6 act inactive, TRPC4 potent 15* and TRPC6 inh inactive.
COc1ccc(Nc2nnc(-c3ccc(C(=O)NCCO)cc3)c3ccccc23)cc1 was read as TRPC4 act inactive, TRPC4 block inactive, TRPC6 act inactive, TRPC4 potent inactive and TRPC6 inh inactive.
For CCN1C(=O)C(=O)N(CC(=O)N2CCN(c3ccccc3)CC2)C1=O the results were TRPC4 act inactive, TRPC4 block inactive, TRPC6 act inactive, TRPC4 potent inactive and TRPC6 inh inactive.
COc1ccc(C(=O)C2CCCN(Cc3cccn3-c3ccc(Cl)cn3)C2)c(OC)c1 (centres undefined) was read as TRPC4 act inactive, TRPC4 block inactive, TRPC6 act inactive, TRPC4 potent inactive, TRPC6 inh -5.8*, HEK293 TRPC6 ctr 134%*, HEK293 MPD ctr 2 inactive, TRPC4 ctr mod 14%*, TRPC4/MOR inh 2 89%* and TRPC6 inh conf 53%*.
`COc1cc(/C=C(/C#N)C(=O)NC(C)c2ccccc2)cc(OC)c1O` (centres undefined) gave TRPC4 act inactive, TRPC4 block inactive, TRPC6 act inactive, TRPC4 potent inactive, TRPC6 inh -5.3*, HEK293 TRPC6 ctr 415%*, HEK293 MPD ctr 2 inactive, TRPC4 ctr mod 48%*, TRPC4/MOR inh 2 29%* and TRPC6 inh conf 51%*.
